TAAR1 agonist: human TAAR1 agonism; Q96RJ0; CHO RD-HGA16 TAAR1, Fluo-8 calcium fluorescence; vehicle wells 0%, saturating PEA agonist 100%; activation, % at 3 µM; 360,000 compounds, 0.99% hits;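 active = activation above the mean activation of all test compounds in the run plus 3 SD, cut at about 38% in these data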
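Signal – calcium-sensitive Fluo-8 signal, excitation 470-495, emission 515-575 nm · System – RD-HGA16 (CHO) cells co-expressing Gα16 and hTAAR1 · Incubation – 17-24 h seeding, 75 min 37 °C dye, 30 min RT · Compound dosing – 3 µM single concentration · Repeats – no replicates (n 1)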
GPR7 antag: blocks human GPR7 receptor signaling; inhibition, % at 4.4 µM; 290,000 compounds, 1.1% hits; P48145; GPR7-expressing cells, fluorescence antagonist assay; in the data active = inhibition above about 16%, passing the limit was not always enough;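 note: cells stimulated with the agonist NPW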
Target sequence (P48145 whole entry, looked up): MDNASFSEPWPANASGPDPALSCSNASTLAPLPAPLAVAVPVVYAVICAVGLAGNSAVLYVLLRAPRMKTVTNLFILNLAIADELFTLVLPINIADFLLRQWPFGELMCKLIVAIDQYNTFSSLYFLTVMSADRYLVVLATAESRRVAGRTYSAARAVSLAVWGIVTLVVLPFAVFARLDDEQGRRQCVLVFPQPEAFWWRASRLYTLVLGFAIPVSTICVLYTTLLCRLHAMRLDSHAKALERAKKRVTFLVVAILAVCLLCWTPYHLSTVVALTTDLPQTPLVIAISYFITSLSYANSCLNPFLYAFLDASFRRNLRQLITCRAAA
OX1R antag-1: human HCRTR1 antagonism; CHO/OX1R cells, Fluo-8 calcium fluorescence, orexin A; inhibition, % at 5 µM; 330,000 compounds, 0.43% hits;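 active = inhibition above its plate's threshold, mean inhibition of all tested compounds on the plate plus 3 SD, cut at about 37% in these data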
Target sequence (O43613 whole entry, looked up): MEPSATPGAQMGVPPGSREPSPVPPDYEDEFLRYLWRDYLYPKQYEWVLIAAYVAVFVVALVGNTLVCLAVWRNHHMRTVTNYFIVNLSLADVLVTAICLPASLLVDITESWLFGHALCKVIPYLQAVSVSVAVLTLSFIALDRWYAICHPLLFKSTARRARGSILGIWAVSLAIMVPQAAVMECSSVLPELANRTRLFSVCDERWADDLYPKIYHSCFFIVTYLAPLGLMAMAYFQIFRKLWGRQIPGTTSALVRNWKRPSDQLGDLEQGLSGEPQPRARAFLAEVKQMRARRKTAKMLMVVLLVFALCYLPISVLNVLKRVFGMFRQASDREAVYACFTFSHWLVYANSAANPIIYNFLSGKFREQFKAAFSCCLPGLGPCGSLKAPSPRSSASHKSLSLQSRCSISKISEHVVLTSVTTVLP
TAAR1 antagonist: antagonists of human TAAR1; Q96RJ0; CHO RD-HGA16 TAAR1, Fluo-8 calcium fluorescence, antagonist; inhibition, % at 3 µM; 360,000 compounds, 1.5% hits; AID 624466;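 active = inhibition above a per-plate cutoff, the mean inhibition of test compounds on that plate plus 3 SD, cut at about 49% in these data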
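System: RD-HGA16 CHO cells with stable hTAAR1 and Gα16 | Probe or stimulus: EC80 β-phenethylamine stimulus | Dosing: 3 µM, single point | Times: Dye loading 75 min at 37 °C, then 30 min room temperature | Measured by: Fluo-8 calcium-sensitive fluorescence | Read-out basis: % inhibition of agonist calcium response | Replicates: n of 1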
OX1R antag-2: OX1R (human) antagonism | inhibition, % at 6.6 µM | AID 485270 | O43613 | OX1R-expressing cells, FRET antagonist read-out | 330,000 compounds, 1.8% hits; in the data active = inhibition mostly above about 38%, no sharp cut-off; inactive = mostly below about 40%
CHO parental Ca: counter-screen for OX1R antagonists: effect in parental CHO cells | parental CHO-K1, ATP-induced calcium, Fluo-8 fluorescence | inhibition, % at 5.6 µM | 330,000 compounds, 0.63% hits | AID 463079;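 active = inhibition above that plate's mean sample inhibition plus 3 SD, cut at about 26% in these data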
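Test system: parental CHO cells; detection: calcium-sensitive Fluo-8 fluorescence; evaluation: percent inhibition of calcium signal; also added: ATP as calcium-mobilizing challenge; repeats: one well per compound; control set: ATP-challenged DMSO wells low, unchallenged DMSO wells high; compound: single nominal dose of 5.6 µM per compound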
GPR7 antag cf: confirmation of human GPR7 antagonists; GPR7-expressing cells, calcium fluorescence antagonist mode; 2,400 compounds, 52% hits; inhibition, % at 4.4 µM; AID 1952; shares compounds with GPR7 antag; in the data active = inhibition above about 24%;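 note: stimulated with the GPR7 agonist NPW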
MCHR1 antagonist: MCHR1 (human) antagonism in GPR7 counter-screen | MCHR1-expressing cells, fluorescence antagonist assay | shares compounds with GPR7 antag | inhibition, % at 4.4 µM | 2,400 compounds, 62% hits; in the data active = inhibition above about 22%
Large screens that a line does not name were inactive (follow-up assays come after a bar, where shown). In the library only some 4.6% were active in any assay of this set; here they are far more common.

C#CCNC(=O)C1=C[C@H](c2cn(C(C)=O)c3ccccc23)C[C@H](OCc2ccc(CO)cc2)O1	TAAR1 agonist 44, GPR7 antag 38, TAAR1 antagonist 49 | GPR7 antag cf inactive | MCHR1 antagonist 38
Cc1ccc(C2C(C#N)=C(N)Oc3cc(N)ccc32)cc1 (stereo not drawn)	none
N#C/C(=C\c1ccccc1)C(=O)NCc1ccc(F)cc1	GPR7 antag 22 | GPR7 antag cf 43 | MCHR1 antagonist 47
CC(C)CC(=O)NC(Nc1ccc([N+](=O)[O-])cc1)C(Cl)(Cl)Cl (stereo not drawn)	GPR7 antag 25.6 | GPR7 antag cf inactive | MCHR1 antagonist 45.4
Cc1ccc(C(=O)N2CCN(c3ccc(NC(=O)c4ccc5c(c4)OCCO5)cc3)CC2)cc1	GPR7 antag 32 | GPR7 antag cf 33 | MCHR1 antagonist 65
CCOCCCn1c(=N)c(C(=O)NCc2ccc3c(c2)OCO3)cc2c(=O)n3ccccc3nc21	GPR7 antag 22 (no result: OX1R antag-1, OX1R antag-2, CHO parental Ca) | GPR7 antag cf 29 | MCHR1 antagonist inactive
CC(=O)NC(c1cc(Cl)c2cccnc2c1O)C(C)C (stereo not drawn)	none (no result: GPR7 antag)
Cc1cc2oc(=O)cc(CN(C)Cc3ccccc3)c2cc1C	none (no result: GPR7 antag, OX1R antag-1, OX1R antag-2, CHO parental Ca)
Cc1ccccc1OCC(O)CNC1CCC(NCC(O)COc2ccccc2C)CC1 (stereo not drawn)	GPR7 antag 77 | GPR7 antag cf 83 | MCHR1 antagonist 80
CCCCn1c(=N)n(CC(O)COc2cccc(C)c2)c2ccccc21 (stereo not drawn)	GPR7 antag 33 | GPR7 antag cf 37 | MCHR1 antagonist 46
CNC(=O)Nc1ccc(S(N)(=O)=O)cc1	none
CC(Sc1ccccn1)C(=O)NC1CCCC1 (stereo not drawn)	none (no result: GPR7 antag)
COc1ccccc1OCC(O)Cn1c(=N)n(Cc2ccccc2)c2ccccc21 (stereo not drawn)	GPR7 antag 25 | GPR7 antag cf 29 | MCHR1 antagonist 35
CCc1ccc(NC(=S)NCc2ccccc2)cc1	none
O=C(NCCc1c[nH]c2ccccc12)c1ccc([N+](=O)[O-])cc1	GPR7 antag 30.5 | GPR7 antag cf 30.2 | MCHR1 antagonist 25.6
COc1ccc(C(=O)NC(=S)N(C)C2CCCCC2)cc1Br	none
O=C(c1ccc2c(c1)OCO2)N(CC1CCCO1)C1(C(=O)NC2CCCC2)CCCCC1 (stereo not drawn)	GPR7 antag 32 | GPR7 antag cf 31 | MCHR1 antagonist inactive
CCN(CC)c1ccc(S(=O)(=O)N2CCOCC2)cc1NC(=O)CSC(=S)N1CCCC1	GPR7 antag 44 | GPR7 antag cf 24 | MCHR1 antagonist 48
CCNC(=S)N1CCN(c2ccc([N+](=O)[O-])cc2)CC1	GPR7 antag 27 | GPR7 antag cf inactive | MCHR1 antagonist inactive
OC(CNC1Cc2ccccc2C1)COc1ccc(F)cc1 (stereo not drawn)	GPR7 antag 22 | GPR7 antag cf inactive | MCHR1 antagonist inactive
CCCCNC(=O)c1ccc(NC(=O)CC2SC(N3CCCC3)=NC2=O)cc1 (stereo not drawn)	none (no result: GPR7 antag)
Cc1ccn2c(C(=O)N/N=C/c3ccc(CNC(=O)C(=O)Nc4ccc(C)c(C)c4)o3)c(C)nc2c1	none (no result: TAAR1 agonist, TAAR1 antagonist)
Nc1c(C(=O)Nn2cnnc2)cc([N+](=O)[O-])cc1[N+](=O)[O-]	none (no result: TAAR1 agonist, TAAR1 antagonist)
CN1CCN(c2oc(COc3ccc(-c4ccccc4)cc3)nc2C#N)CC1	GPR7 antag 27 | GPR7 antag cf inactive | MCHR1 antagonist 41
CCc1nnc(NC(=O)CSc2nc(C)cc(C)c2C#N)s1	none
[N-]=[N+]=NC(c1ccccc1)c1nc2ccccc2[nH]c1=O (stereo not drawn)	none
COc1ccc(CC(=O)N/N=C(\C)c2cccs2)cc1	GPR7 antag 31 | GPR7 antag cf inactive | MCHR1 antagonist inactive
N#Cc1nc(COc2ccc(-c3ccccc3)cc2)oc1NCCCN1CCOCC1	GPR7 antag 24 | GPR7 antag cf 41 | MCHR1 antagonist 56
O=C(O)CCCC(=O)Nc1nc(-c2ccccc2)cs1	none
Cc1ccc(NC(Cc2cc(C)no2)c2ccccc2)cc1 (stereo not drawn)	GPR7 antag 40.5 | GPR7 antag cf 34.2 | MCHR1 antagonist inactive
S=C(NCc1ccccc1)Nc1ccc(Cl)cc1	GPR7 antag 21 | GPR7 antag cf inactive | MCHR1 antagonist 43
NC(=O)NC(=O)COC(=O)[C@H](Cc1ccccc1)NC(=O)c1cccs1	none
COc1ccc(-c2c(C#Cc3ccsc3)c3cc(-c4ccc5[nH]ccc5c4)ccc3n2C)cc1	none (no result: GPR7 antag)
O=C(Nc1ccc([N+](=O)[O-])cc1)Nc1ccc(OC(F)F)c(Cl)c1	GPR7 antag 23, OX1R antag-1 84, TAAR1 antagonist 60, OX1R antag-2 76, CHO parental Ca 100 | GPR7 antag cf 72 | MCHR1 antagonist 75
Nc1nc(SCc2ccccc2)cc(SCc2ccccc2)n1	none (no result: GPR7 antag, OX1R antag-1, OX1R antag-2, CHO parental Ca)
CCN(CC)CCn1c(=N)n(CC(O)COc2ccccc2)c2ccccc21 (stereo not drawn)	GPR7 antag 29 | GPR7 antag cf inactive | MCHR1 antagonist inactive
COc1cccc(C(=O)NCC2CCCN2S(=O)(=O)c2cccs2)c1 (stereo not drawn)	none (no result: GPR7 antag)
O=C(COc1ccccc1)NNC(=S)NC(=O)c1ccc(Cl)cc1Cl	none (no result: TAAR1 agonist, TAAR1 antagonist)
Cc1cc(OCC(=O)Nc2ccncc2)ccc1Br	GPR7 antag 23, OX1R antag-1 48, CHO parental Ca 41 | GPR7 antag cf 36 | MCHR1 antagonist 50
O=C(CN1CCOc2ccccc21)NC1CCCCCCC1	GPR7 antag 25.3 | GPR7 antag cf inactive | MCHR1 antagonist inactive
COC(=O)CS(=O)(=O)c1ccc(C)cc1	none
COC(=O)[C@@]1(Cc2ccc(F)cc2)[C@H]2c3cc(C(=O)N4CCCC4)n(CCF)c3C[C@H]2CN1C(=O)c1ccccc1	none (no result: GPR7 antag, OX1R antag-1, OX1R antag-2, CHO parental Ca)
CC(C)(C)c1ccc(C(=O)CSc2n[nH]c(=O)[nH]c2=O)cc1	none
Nc1nnc(SCC(=O)N2CCN(Cc3ccccc3)CC2)s1	none
CC(=O)c1c(C)[nH]c(C(=O)Nc2ccc(N3CCCCCC3)cc2)c1C	none (no result: GPR7 antag, OX1R antag-1, OX1R antag-2, CHO parental Ca)
O=C(c1ccco1)N1CCN(c2c([N+](=O)[O-])nn(-c3ccc(Cl)cc3)[n+]2[O-])CC1	OX1R antag-2 42
COc1ccc(N2CCN(c3oc(COc4ccc(Cl)cc4Cl)nc3C#N)CC2)cc1	GPR7 antag 41 | GPR7 antag cf 54 | MCHR1 antagonist 35
CN1CCC(NCCC(c2ccc(F)cc2)c2ccc(Cl)cc2)CC1 (stereo not drawn)	GPR7 antag 46.7 (no result: OX1R antag-1, OX1R antag-2, CHO parental Ca) | GPR7 antag cf 42.8 | MCHR1 antagonist 40.8
CNc1ccccc1C(=O)OCC(=O)c1ccccc1	none (no result: TAAR1 agonist, TAAR1 antagonist)
